Results from ChEMBL document CHEMBL1148220, “Antineoplastic agents. 529. Isolation and structure of nootkastatins 1 and 2 from the Alaskan yellow cedar Chamaecyparis nootkatensis” (2004).
Values after ≈ are worked out from the molar mass of the structure shown. Active and inactive are the calls of the source. No cut-off for these calls is given here.

Assays:
[1] = tested on: MCF7; assay: Cytotoxicity against human MCF7 cells after 48 hrs by SRB assay; assay type: functional; settings: MCF7, 48 h
[2] = tested on: P388; assay: Cytotoxicity against mouse P388 cells; assay type: functional; settings: read-out: ED50 (the source's name)
[3] = tested on: BXPC-3; assay: Cytotoxicity against human BxPC3 cells after 48 hrs by SRB assay; assay type: functional; settings: BXPC-3, 48 h
[4] = tested on: SF-268; assay: Cytotoxicity against human SF268 cells after 48 hrs by SRB assay; assay type: functional; settings: SF-268, 48 h
[5] = tested on: NCI-H460; assay: Cytotoxicity against human NCI-H460 cells after 48 hrs by SRB assay; assay type: functional; settings: NCI-H460, 48 h
[6] = tested on: KM-20L2; assay: Cytotoxicity against human KM20L2 cells after 48 hrs by SRB assay; assay type: functional; settings: KM-20L2, 48 h
[7] = tested on: DU-145; assay: Cytotoxicity against human DU145 cells after 48 hrs by SRB assay; assay type: functional; settings: DU-145, 48 h
[8] = tested on: Cryptococcus neoformans; assay: Antimicrobial activity against Cryptococcus neoformans ATCC 90122 after 24 hrs by broth microdilution assay; assay type: functional; settings: ATCC 90112, 24 h, in the assay text read “ATCC 90112” for “ATCC 90122”
Summary of the method: (§1)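 Yeasts were tested by NCCLS broth microdilution. Compounds were dissolved in a small volume of sterile DMSO and diluted in the appropriate medium immediately before testing. MIC was the lowest concentration inhibiting all visible growth (optically clear). Assays were repeated on separate days.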

[9] = tested on: Candida albicans; assay: Antimicrobial activity against Candida albicans ATCC 90028 at 64 ug/mL after 48 hrs by broth microdilution assay; assay type: functional, organism-based
[10] = tested on: Staphylococcus aureus; assay: Antimicrobial activity against Staphylococcus aureus ATCC 29213 after 24 hrs by broth microdilution assay; assay type: functional; settings: ATCC 29213, 24 h
Summary of the method: (§2)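 Bacterial MICs were determined by NCCLS broth microdilution. Compounds were dissolved in a small volume of sterile DMSO and diluted in the appropriate medium just before testing. MIC was the lowest concentration giving no visible growth (optically clear). Assays were repeated on separate days.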

[11] = tested on: Streptococcus pneumoniae; assay: Antimicrobial activity against Streptococcus pneumoniae ATCC 6303 after 24 hrs by broth microdilution assay; assay type: functional; settings: ATCC 6303, 24 h; summary of the method: as §2
[12] = tested on: Enterococcus faecalis; assay: Antimicrobial activity against Enterococcus faecalis ATCC 29212 after 24 hrs by broth microdilution assay; assay type: functional; settings: ATCC 29212, 24 h; summary of the method: as §2
[13] = tested on: Micrococcus luteus; assay: Antimicrobial activity against Micrococcus luteus Presque Isle 456 after 24 hrs by broth microdilution assay; assay type: functional; summary of the method: as §2
[14] = tested on: Escherichia coli; assay: Antimicrobial activity against Escherichia coli ATCC 25922 at 64 ug/mL after 24 hrs by broth microdilution assay; assay type: functional, organism-based
[15] = tested on: Enterobacter cloacae; assay: Antimicrobial activity against Enterobacter cloacae ATCC 13047 at 64 ug/mL after 24 hrs by broth microdilution assay; assay type: functional, organism-based
[16] = tested on: Stenotrophomonas maltophilia; assay: Antimicrobial activity against Stenotrophomonas maltophilia ATCC 13637 at 64 ug/mL after 24 hrs by broth microdilution assay; assay type: functional, organism-based
[17] = tested on: Neisseria gonorrhoeae; assay: Antimicrobial activity against Neisseria gonorrhoeae ATCC 49226 at 64 ug/mL after 24 hrs by broth microdilution assay; assay type: functional; settings: ATCC 49226, 24 h
[18] = tested on: Candida albicans; assay: Antimicrobial activity against Candida albicans ATCC 90028 after 48 hrs by broth microdilution assay; assay type: functional; settings: ATCC 90028, 48 h; summary of the method: as §1

MIC [8] [µg/mL] | MIC [10] [µg/mL] | MIC [11] [µg/mL] | MIC [12] [µg/mL] | MIC [13] [µg/mL] | MIC [17] [µg/mL] | MIC [18] [µg/mL] | Structure (SMILES) | GI50 [1] [µg/mL] | EC50 [2] [µg/mL] | GI50 [3] [µg/mL] | GI50 [4] [µg/mL] | GI50 [5] [µg/mL] | GI50 [6] [µg/mL] | GI50 [7] [µg/mL] | Activity [9] | Activity [14] | Activity [15] | Activity [16]
16 (≈ 56.3 µM) | 16 (≈ 56.3 µM) | 32 (≈ 113 µM) | 16 (≈ 56.3 µM) | 4 (≈ 14.1 µM) | 8 (≈ 28.1 µM) | – | CC(C)c1c(O)ccc2c1C=C[C@H]1C(C)(C)CCC[C@]21C | > 10 | 3.7 (≈ 13 µM) | > 10 | > 10 | > 10 | > 10 | > 10 | inactive | inactive | inactive | inactive
16 (≈ 52.9 µM) | 16 (≈ 52.9 µM) | 16 (≈ 52.9 µM) | 16 (≈ 52.9 µM) | 8 (≈ 26.4 µM) | 8 (≈ 26.4 µM) | 64 (≈ 212 µM) | CC(C)c1c(O)ccc2c1[C@H](O)C[C@H]1C(C)(C)CCC[C@]21C | 2.1 (≈ 6.94 µM) | 1.7 (≈ 5.62 µM) | 1.8 (≈ 5.95 µM) | 2.3 (≈ 7.6 µM) | 1.8 (≈ 5.95 µM) | 2.3 (≈ 7.6 µM) | 2.6 (≈ 8.6 µM) | – | inactive | inactive | inactive
